How the values were obtained:
Homo sapiens [1] = experiment: Dialytic clearance in patient with end-stage renal disease at 200 mg, po administered as single dose 2 hrs before dialysis; assay type: ADME, organism-based; details: in vivo
Method in brief: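 Dose given 2 h before a 3.5–4 h hemodialysis session. Paired pre- and postdialyzer plasma samples were taken at start, mid and end of dialysis. CLHD = [(QA×CA) – (QV×CV)]/CA, where QA and QV are dialyzer inflow and outflow blood rates and CA and CV are the paired concentrations.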

Hepatitis B virus = experiment: Antiviral activity against HBV in HBeAg-positive patient with chronic viral infection assessed as log reduction of serum viral DNA copies/ml at 60 mg/day after 6 to 12 weeks; assay type: functional
[2] = Plasma clearance in human with normal renal function; assay type: ADME, organism-based
[3] = Mean cumulative urine excretion level in human with normal renal function at 600 mg, po administered as single dose; assay type: ADME, organism-based; details: read-out: Activity
Method in brief: (§1)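 Urine collected at –2 to 0 h predose and at 0–4, 4–8, 8–12, 12–24 and 24–48 h after a single oral dose. Unchanged telbivudine measured by validated HPLC-MS/MS (LLOQ 30 ng/ml, calibration 30–5,000 ng/ml), and amounts were summed cumulatively.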

[4] = AUC (0 to infinity) in patient with mild renal impairment at 600 mg, po administered as single dose; assay type: ADME, organism-based; set-up: dose 600 mg, route oral, time infinity; details: human, plasma
Method in brief: (§2)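 Single oral telbivudine dose. Heparinized blood was drawn predose and up to 48 h postdose, with extra paired dialyzer samples for predialysis dosing. Plasma was stored at –20°C and assayed by validated HPLC-MS/MS (LLOQ 10 ng/ml, range 10–5,000 ng/ml). Noncompartmental analysis: AUC0-t by linear trapezoidal rule to last measurable concentration; AUC0-∞ = AUC0-t + Ct/kel.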

[5] = Mean cumulative urine excretion level in patient with moderate renal impairment at 400 mg, po administered as single dose; assay type: ADME, organism-based; details: human, read-out: Activity; method in brief: as §1
[6] = Initial decline half life in patient with end-stage renal disease at 200 mg, po administered as two single doses within 2 hrs of after completion of dialysis separated by 1 week washout period; assay type: ADME, organism-based; details: human, in vivo, read-out: alphat1/2 (converted)
Method in brief: (§3)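 Half-lives came from noncompartmental analysis of plasma LC-MS/MS concentrations over 48 h after a single oral dose. Terminal and initial-decline t1/2 were calculated as 0.693/k, with each rate constant derived by stripping and linear regression.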

[7] = Cmax in patient with end-stage renal disease at 200 mg, po administered as two single doses 2 hrs before dialysis separated by 1 week washout period; assay type: ADME, organism-based; set-up: dose 200 mg, route oral; details: human, in vivo
Method in brief: (§4)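 Plasma telbivudine after one oral dose, sampled predose through 48 h and quantified by validated LC-MS/MS (LLOQ 10 ng/ml, transition 243.0→127.1 m/z). Cmax was read directly from the observed concentration-time data.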

[8] = Mean cumulative urine excretion level in patient with severe renal impairment at 200 mg, po administered as single dose; assay type: ADME, organism-based; details: human, read-out: Activity; method in brief: as §1
[9] = Tmax in patient with end-stage renal disease at 200 mg, po administered as two single doses 2 hrs before dialysis separated by 1 week washout period; assay type: ADME, organism-based; details: human, in vivo
Method in brief: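 ESRD subjects dosed orally before dialysis, with a 3.5–4 h hemodialysis session starting 2 h post-dose. Blood was drawn predose and at 0.5, 0.75, 1, 2, 3.75–4, 5.5–6, 8, 12, 16, 20, 24, 28, 32, 36 and 48 h. Paired pre/postdialyzer samples were taken at the dialysis time points. Plasma telbivudine by HPLC-MS/MS. Tmax taken directly from the observed data.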

Homo sapiens [10] = experiment: AUC (0 to infinity) in human with normal renal function at 600 mg, po administered as single dose; assay type: ADME, organism-based, Plasma; set-up: dose 600 mg, route oral, time infinity; details: in vivo; method in brief: as §2
HepG2 = experiment: Metabolic stability in human HepG2 cells assessed as Telbivudine triphosphate half life; assay type: ADME, cell-based
[11] = Elimination half life in patient with end-stage renal disease at 200 mg, po administered as two single doses within 2 hrs of after completion of dialysis separated by 1 week washout period; assay type: ADME, organism-based; details: human, in vivo, read-out: beta t1/2 (converted); method in brief: as §3
[12] = Terminal half life in healthy human at 200 to 800 mg/day administered as single dose; assay type: ADME, organism-based; details: in vivo, read-out: beta t1/2 (converted)
[13] = AUC (0 to infinity) in patient with end-stage renal disease at 200 mg, po administered as two single doses 2 hrs before dialysis separated by 1 week washout period; assay type: ADME, organism-based; set-up: dose 200 mg, route oral, time infinity; details: human, plasma; method in brief: as §2
[14] = Renal clearance in patient with moderate renal impairment at 400 mg, po administered as single dose; assay type: ADME, organism-based, Kidney; details: human, in vivo, read-out: CL_renal (converted)
Method in brief: (§5)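 Renal clearance = Au0-t/AUC0-t, where Au0-t is the cumulative unchanged drug in urine collected over 0–48 h. Plasma and urine were assayed by validated HPLC-MS/MS after a single oral dose.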

[15] = Initial decline half life in patient with moderate renal impairment at 400 mg, po administered as single dose; assay type: ADME, organism-based; details: human, in vivo, read-out: alphat1/2 (converted); method in brief: as §3
[16] = Plasma clearance in patient with end-stage renal disease at 200 mg, po administered as two single doses 2 hrs before dialysis separated by 1 week washout period; assay type: ADME, organism-based; details: human
Method in brief: (§6)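 Apparent total oral plasma clearance (CL/F) = dose/AUC0-∞. AUC was obtained noncompartmentally from plasma LC-MS/MS concentrations sampled up to 48 h after a single oral dose.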

[17] = Tmax in patient with mild renal impairment at 600 mg, po administered as single dose; assay type: ADME, organism-based; details: human, in vivo
Method in brief: (§7)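 Single oral dose. Plasma was frozen at –20°C. Assay by validated HPLC-MS/MS (LLOQ 10 ng/ml, calibration 10–5,000 ng/ml, m/z 243.0→127.1). Tmax was read directly from the concentration-time data, with noncompartmental analysis.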

[18] = Renal clearance in patient with severe renal impairment at 200 mg, po administered as single dose; assay type: ADME, organism-based, Kidney; details: human, in vivo, read-out: CL_renal (converted)
Method in brief: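 Single oral dose. Urine was collected at –2–0 h and over 0–4, 4–8, 8–12, 12–24 and 24–48 h; plasma was sampled over 48 h. Both matrices were assayed by HPLC-MS/MS (urine LLOQ 30 ng/ml, plasma LLOQ 10 ng/ml). Renal clearance = cumulative urinary unchanged drug (Au0-t) / AUC0-t, with AUC by the linear trapezoidal rule.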

[19] = Initial decline half life in patient with mild renal impairment at 600 mg, po administered as single dose; assay type: ADME, organism-based; details: human, in vivo, read-out: alphat1/2 (converted); method in brief: as §3
[20] = Renal clearance in human with normal renal function at 600 mg, po administered as single dose; assay type: ADME, organism-based, Kidney; details: in vivo, read-out: CL_renal (converted); method in brief: as §5
[21] = Cmax in patient with mild renal impairment at 600 mg, po administered as single dose; assay type: ADME, organism-based; set-up: dose 600 mg, route oral; details: human, in vivo; method in brief: as §4
[22] = Cmax in patient with moderate renal impairment at 400 mg, po administered as single dose; assay type: ADME, organism-based; set-up: dose 400 mg, route oral; details: human, in vivo; method in brief: as §4
[23] = Tmax in patient with end-stage renal disease at 200 mg, po administered as two single doses within 2 hrs of after completion of dialysis separated by 1 week washout period; assay type: ADME, organism-based; details: human, in vivo; method in brief: as §7
[24] = AUC (0 to infinity) in patient with severe renal impairment at 200 mg, po administered as single dose; assay type: ADME, organism-based; set-up: dose 200 mg, route oral, time infinity; details: human, plasma; method in brief: as §2
[25] = Plasma clearance in patient with moderate renal impairment at 400 mg, po administered as single dose; assay type: ADME, organism-based; details: human; method in brief: as §6
[26] = Cmax in human with normal renal function at 600 mg, po administered as single dose; assay type: ADME, organism-based; set-up: dose 600 mg, route oral; details: in vivo; method in brief: as §4
[27] = Cmax in patient with end-stage renal disease at 200 mg, po administered as two single doses within 2 hrs of after completion of dialysis separated by 1 week washout period; assay type: ADME, organism-based; set-up: dose 200 mg, route oral; details: human, in vivo; method in brief: as §4

Work on `Cc1cn([C@@H]2C[C@@H](O)[C@H](CO)O2)c(=O)[nH]c1=O` [TELBIVUDINE] yielded a CL (Homo sapiens [1]) of 13.3 L/h, an Activity (Hepatitis B virus) of 6 mL⁻¹ and a clearance [2] of 200 mL/min. For the same compound, the dose excreted [3] was 31.5%, the AUC(0-inf) [4] was 32500 ng·h/mL and the dose excreted [5] was 19.8%. For the same compound, the half-life [6] was 4.87 h, the Cmax [7] was 1200 ng/mL and the dose excreted [8] was 8%. It also gave a Tmax [9] of 8 h, an AUC (Homo sapiens [10]) of 28500 ng·h/mL and a t1/2 (HepG2) of 15 h. It also gave a half-life [11] of 37.9 h, a half-life [12] of 40 h and an AUC(0-inf) [13] of 43400 ng·h/mL. The CL renal [14] was 43.3 mL/min, the half-life [15] was 3.82 h and the CL/F [16] was 81.7 mL/min. It also gave a Tmax [17] of 4 h, a CL renal [18] of 11.7 mL/min and a half-life [19] of 3.42 h. The CL renal [20] was 127 mL/min, the Cmax [21] was 3200 ng/mL and the Cmax [22] was 2800 ng/mL. For the same compound, the Tmax [23] was 3.5 h, the AUC(0-inf) [24] was 32500 ng·h/mL and the CL/F [25] was 227 mL/min. It also gave a Cmax [26] of 3400 ng/mL and a Cmax [27] of 2100 ng/mL.
